Data published in ChEMBL document CHEMBL4017507 (J Med Chem, 2017).

Tests used:
Human alphaherpesvirus 3 [1] = experiment: Antiviral activity against thymidine kinase deficient Varicella-Zoster virus 07-1 infected in human HEL cells assessed as inhibition of virus-induced cytopathic effect; type: functional, cell-based; details: Human alphaherpesvirus 3, 07-1, HEL
Method in brief: (§1)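 Confluent HEL fibroblast cultures were inoculated with 20 PFU of VZV in the presence of varying compound concentrations. Plaque formation was recorded once untreated infected controls reached completion.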

Human alphaherpesvirus 2 = experiment: Antiviral activity against Herpes simplex virus 2 G infected in human HEL cells assessed as inhibition of virus-induced cytopathic effect; type: functional, cell-based; details: Human alphaherpesvirus 2, strain G
Method in brief: (§2)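 Confluent HEL fibroblast monolayers were inoculated in 96-well plates with 100 CCID50 of virus in the presence of serially varied compound concentrations. Cytopathicity was scored once untreated infected controls reached full CPE.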

CCRF-CEM = experiment: (§3) Cytostatic activity human CEM cells assessed as reduction in cell viability after 72 hrs by cell counting method; type: cell-based; details: ccrf-cem, 72 h
Method in brief: (§4)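 (5–7.5) × 10^? CEM cells per well were grown with compound for 72 h at 37 °C under humidified CO2. Cells were counted in a Coulter counter.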

[2] = Cytotoxicity against human HEL cells assessed as alteration to cell morphology by microscopic analysis; type: cell-based
Method in brief: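 Minimal cytotoxic concentration is the compound concentration giving a microscopically visible alteration of HEL cell morphology, scored in the antiviral assay cultures.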

HEL = experiment: Cytotoxicity against human HEL cells assessed as cell growth inhibition by cell counting method; type: cell-based
Human alphaherpesvirus 1 [3] = experiment: Antiviral activity against Herpes simplex virus 1 KOS infected in human HEL cells assessed as inhibition of virus-induced cytopathic effect; type: functional, cell-based; details: Human alphaherpesvirus 1, KOS; method in brief: as §2
Human alphaherpesvirus 3 [4] = experiment: Antiviral activity against Varicella-Zoster virus OKA infected in human HEL cells assessed as inhibition of virus-induced cytopathic effect; type: functional, cell-based; details: Human alphaherpesvirus 3, strain Oka vaccine; method in brief: as §1
MT4 = experiment: Cytotoxicity against human MT4 cells assessed as reduction in cell viability by cell counting method; type: cell-based
Method in brief: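 MT-4 cultures, untreated or treated, were assessed with an automated cell counter using propidium iodide staining to enumerate total and dead cells.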

Human alphaherpesvirus 1 [5] = experiment: Antiviral activity against ACV-resistant thymidine kinase deficient Herpes simplex virus 1 KOS infected in human HEL cells assessed as inhibition of virus-induced cytopathic effect; type: functional, cell-based; details: Human alphaherpesvirus 1, KOS; method in brief: as §2
[6] = test system: Human immunodeficiency virus 1; experiment: Antiviral activity against HIV1 X4LAI.04 infected in human MT4 cells assessed as decrease in viral replication by p24gag-based luminex assay; type: functional, cell-based; details: Human immunodeficiency virus 1, X4LAI.04, MT4
Method in brief: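 10^6 MT-4 cells were infected with HIV-1 X4LAI.04 (7 ng p24) for 2 h at 37 °C, then washed with PBS and resuspended. Compounds were added and cultures were kept 3 days at 37 °C. Supernatant p24 was measured by bead-based Luminex. Inhibition was calculated as (1 − p24 treated/p24 untreated) × 100, and EC50 was derived from it.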

Human betaherpesvirus 5 [7] = experiment: Antiviral activity against human cytomegalovirus AD-169 infected in human HEL cells assessed as inhibition of virus-induced cytopathic effect; type: functional, cell-based; details: Human betaherpesvirus 5, AD-169, HEL; method in brief: as §2
[8] = test system: Human immunodeficiency virus 1; experiment: Antiviral activity against HIV1 X4LAI.04 infected in human tonsillar tissues assessed as inhibition of virus-induced cytopathic effect by p24gag-based luminex assay; type: functional; details: Human immunodeficiency virus 1, X4LAI.04
Method in brief: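 Tonsillectomy tissue blocks of 2–3 mm³ were cultured on collagen sponge gels at the air–liquid interface, 27 blocks per donor per condition. Blocks were pretreated with compound overnight, infected with HIV-1 X4LAI.04 and cultured 12 days, with drug replenished at each medium change every 3 days. Medium p24 was measured by Luminex. Inhibition was calculated against untreated tissue, and EC50 was derived from it.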

Human betaherpesvirus 5 [9] = experiment: Antiviral activity against human cytomegalovirus Davis infected in human HEL cells assessed as inhibition of virus-induced cytopathic effect; type: functional, cell-based; details: Human betaherpesvirus 5, Davis; method in brief: as §2
[10] = as §3; type: cell-based, CCRF-CEM; details: CEM cells (CCRF-CEM); method in brief: as §4
[11] = Drug metabolism assessed as carboxypeptidase Y (unknown origin)-mediated metabolite 81 peak measured after 15 mins by [31P]-NMR spectroscopic analysis; type: ADME; details: human
[12] = Drug metabolism assessed as carboxypeptidase Y (unknown origin)-mediated metabolite 79 formation measured after 15 mins by [31P]-NMR spectroscopic analysis; type: ADME; details: human
[13] = Prodrug activation assessed as carboxypeptidase Y (unknown origin)-mediated 2-((4-(2-amino-6-chloro-9H-purin-9-yl)-2-(hydroxymethyl)butoxy)oxidophosphorylamino)propanoate formation by mass spectroscopic analysis; details: human
[14] = Prodrug activation assessed as carboxypeptidase Y (unknown origin)-mediated 2-((4-(2-amino-6-chloro-9H-purin-9-yl)-2-(hydroxymethyl)butoxy)oxidophosphorylamino)propanoate formation measured after 8 hrs by [31P]-NMR spectroscopic analysis; details: human
[15] = Prodrug activation assessed as carboxypeptidase Y (unknown origin)-mediated 2-((4-(2-amino-6-chloro-9H-purin-9-yl)-2-(hydroxymethyl)butoxy)oxidophosphorylamino)propanoate peak formation measured after […] by [31P]-NMR spectroscopic analysis; details: human
[16] = Prodrug activation assessed as carboxypeptidase Y (unknown origin)-mediated 2-{5-[2-(2-Amino-6-chloro-purin-9-yl)-ethyl]-2-oxo-2lambda(5)-[1,3,2]dioxaphosphinan-2-ylamino}-propionic acid anion peak formation measured with in 1 hr by [31P]-NMR spectroscopic analysis; details: human
[17] = Drug metabolism assessed as carboxypeptidase Y (unknown origin)-mediated metabolite 81 peak measured after 14 hrs by [31P]-NMR spectroscopic analysis; type: ADME; details: human
[18] = Drug metabolism assessed as carboxypeptidase Y (unknown origin)-mediated metabolite 79 formation measured after 14 hrs by [31P]-NMR spectroscopic analysis; type: ADME; details: human
[19] = Drug metabolism assessed as carboxypeptidase Y (unknown origin)-mediated metabolite 81 peak formation measured with in 30 mins by [31P]-NMR spectroscopic analysis; type: ADME; details: human, 0.5 h

`Nc1nc(O)c2ncn(CSC(CO)CO)c2n1` showed an EC50 (Human alphaherpesvirus 3 [1]) of over 50 µM, an EC50 (Human alphaherpesvirus 2) of 0.5 µM and a CC50 (CCRF-CEM) of over 500 µM. It also gave an MCC [2] of 50 to 100 µM, a CC50 (HEL) of over 100 µM and an EC50 (Human alphaherpesvirus 1 [3]) of 0.4 µM. For the same molecule, the EC50 (Human alphaherpesvirus 3 [4]) was 6.9 µM, the IC50 (MT4) was over 150 µM and the EC50 (Human alphaherpesvirus 1 [5]) was 1.6 µM. For the same molecule, the EC50 [6] was over 150 µM, the EC50 (Human betaherpesvirus 5 [7]) was over 50 µM and the EC50 [8] was over 30 µM. It also gave an EC50 (Human betaherpesvirus 5 [9]) of 40.8 µM.
Work on `Nc1nc(O)c2ncn(COC(CO)CO)c2n1` [GANCICLOVIR] yielded an EC50 (Human alphaherpesvirus 2) of 0.04 µM, a CC50 at 72 h [10] of over 100 µM and an MCC [2] of 100 to 350 µM. The CC50 (HEL) was 273 µM, the IC50 (MT4) was over 50 µM and the EC50 [6] was over 50 µM. For the same molecule, the EC50 [8] was 5 µM.
For `C[C@H](NP(=O)(OCC(CO)CCn1cnc2c(=O)[nH]c(N)nc21)Oc1cccc2ccccc12)C(=O)OCc1ccccc1` (some centres not stated), the EC50 (Human alphaherpesvirus 3 [1]) was over 50 µM, the EC50 (Human alphaherpesvirus 2) was 79 µM and the CC50 (CCRF-CEM) was 138 µM. For the same molecule, the Drug metabolism [11] was “Metabolite_Detected”, the MCC [2] was 50 to 100 µM and the CC50 (HEL) was over 100 µM. For the same molecule, the EC50 (Human alphaherpesvirus 1 [3]) was 73 µM, the EC50 (Human alphaherpesvirus 3 [4]) was 9.3 µM and the IC50 (MT4) was 100 µM. For the same molecule, the EC50 (Human alphaherpesvirus 1 [5]) was over 100 µM, the EC50 [6] was 21 µM and the EC50 (Human betaherpesvirus 5 [7]) was over 50 µM. The Drug metabolism [12] was “Metabolite_Detected” and the EC50 (Human betaherpesvirus 5 [9]) was over 50 µM.
In the case of `C[C@H](NP1(=O)OCC(OCn2cnc3c(Cl)nc(N)nc32)CO1)C(=O)OCc1ccccc1` (some centres not stated), the Drug metabolism [13] is reported as “Metabolite_Detected”, the EC50 (Human alphaherpesvirus 2) is reported as over 100 µM and the CC50 (CCRF-CEM) is reported as 165 µM. For the same molecule, the Drug metabolism [14] was “Metabolite_Detected”, the MCC [2] was over 100 µM and the EC50 (Human alphaherpesvirus 1 [3]) was over 100 µM. For the same molecule, the IC50 (MT4) was 150 µM, the Drug metabolism [15] was “Metabolite_Detected” and the EC50 (Human alphaherpesvirus 1 [5]) was over 100 µM. The EC50 [6] was 85 µM, the Drug metabolism [16] was “Metabolite_Detected” and the EC50 [8] was 9 µM.
Molecule `C[C@H](NP(=O)(OCC(COP(=O)(N[C@@H](C)C(=O)OCc1ccccc1)Oc1ccccc1)SCn1cnc2c(=O)[nH]c(N)nc21)Oc1ccccc1)C(=O)OCc1ccccc1` (some centres not stated) has an EC50 (Human alphaherpesvirus 3 [1]) of over 50 µM, an EC50 (Human alphaherpesvirus 2) of over 100 µM and a CC50 (CCRF-CEM) of 77 µM. For the same molecule, the MCC [2] was 50 to 100 µM, the CC50 (HEL) was over 100 µM and the EC50 (Human alphaherpesvirus 1 [3]) was over 100 µM. The EC50 (Human alphaherpesvirus 3 [4]) was 23 µM, the IC50 (MT4) was 21 µM and the EC50 (Human alphaherpesvirus 1 [5]) was over 100 µM. The EC50 [6] was 24 µM, the EC50 (Human betaherpesvirus 5 [7]) was over 50 µM and the EC50 [8] was over 3 µM. It also gave an EC50 (Human betaherpesvirus 5 [9]) of over 50 µM.
Molecule `CCCOC(=O)[C@H](C)NP(=O)(OCC(CCn1cnc2c(OC)nc(N)nc21)COP(=O)(N[C@@H](C)C(=O)OCCC)Oc1cccc2ccccc12)Oc1cccc2ccccc12` (some centres not stated) has an EC50 (Human alphaherpesvirus 3 [1]) of 8.1 µM, an EC50 (Human alphaherpesvirus 2) of over 100 µM and a CC50 (CCRF-CEM) of 6.8 µM. It also gave an MCC [2] of 50 to 100 µM, a CC50 (HEL) of 4.9 µM and an EC50 (Human alphaherpesvirus 1 [3]) of over 100 µM. The EC50 (Human alphaherpesvirus 3 [4]) was 6.1 µM, the Drug metabolism [17] was “Metabolite_Detected” and the IC50 (MT4) was 20 µM. It also gave an EC50 (Human alphaherpesvirus 1 [5]) of over 100 µM, an EC50 [6] of 9.7 µM and an EC50 (Human betaherpesvirus 5 [7]) of 32 µM. The EC50 (Human betaherpesvirus 5 [9]) was 40 µM and the Drug metabolism [18] was “Metabolite_Detected”.
Work on `C[C@H](NP(=O)(OCC(CO)CCn1cnc2c(Cl)nc(N)nc21)Oc1ccccc1)C(=O)OCc1ccccc1` (mixture of isomers) yielded an EC50 (Human alphaherpesvirus 3 [1]) of 42.9 µM, an EC50 (Human alphaherpesvirus 2) of over 100 µM and a CC50 (CCRF-CEM) of 33 µM. It also gave an MCC [2] of over 100 µM, a CC50 (HEL) of 39 µM and an EC50 (Human alphaherpesvirus 1 [3]) of over 100 µM. For the same molecule, the EC50 (Human alphaherpesvirus 3 [4]) was 37.3 µM, the IC50 (MT4) was 20 µM and the EC50 (Human alphaherpesvirus 1 [5]) was over 100 µM. For the same molecule, the EC50 [6] was 1 µM, the EC50 (Human betaherpesvirus 5 [7]) was over 100 µM and the EC50 [8] was 4 µM. The EC50 (Human betaherpesvirus 5 [9]) was over 100 µM and the Drug metabolism [19] was “Metabolite_Detected”.
